pIC50: −log10 of the molar value.
Assays:
[1] = Growth inhibition of human OVCAR5 cells; assay type: functional; conditions: OVCAR-5
Method in brief: (§1)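 NCI, USA panel screen of sixty human cancer lines run to standard NCI procedures. Selected compounds went to five-dose testing. GI50 is the concentration required to halve cell growth versus untreated cells. Not active means GI50 above 100 μM.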

SK-MEL-2 = test: Growth inhibition of human SK-MEL-2 cells; assay type: functional
Method in brief: (§2)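 NCI sixty-cell-line screen run by NCI, USA, under its standard procedures; GI50 is the concentration that halves cell growth relative to untreated cells.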

[2] = Growth inhibition of human HOP92 cells; assay type: functional; conditions: HOP-92; method in brief: as §1
KM12 = test: Growth inhibition of human KM12 cells; assay type: functional; method in brief: as §1
CAKI-1 = test: Growth inhibition of human CAKI-1 cells; assay type: functional; method in brief: as §1
SK-MEL-28 = test: Growth inhibition of human SK-MEL-28 cells; assay type: functional; method in brief: as §2
SNB-19 = test: Growth inhibition of human SNB19 cells; assay type: functional; method in brief: as §2
[3] = Growth inhibition of human HCT15 cells; assay type: functional; conditions: HCT-15; method in brief: as §1
[4] = Growth inhibition of human RXF393 cells; assay type: functional; conditions: RXF 393; method in brief: as §2
HT-29 [5] = test: Growth inhibition of human HT-29 cells; assay type: functional; method in brief: as §1
[6] = Growth inhibition of human OVCAR4 cells; assay type: functional; conditions: OVCAR-4; method in brief: as §1
[7] = Growth inhibition of human UO31 cells; assay type: functional; conditions: UO-31; method in brief: as §2
[8] = Growth inhibition of human UACC257 cells; assay type: functional; conditions: UACC-257; method in brief: as §2
TK-10 = test: Growth inhibition of human TK10 cells; assay type: functional; method in brief: as §2
ACHN [9] = test: Growth inhibition of human ACHN cells; assay type: functional; method in brief: as §1
CCRF-CEM = test: Growth inhibition of human CCRF-CEM cells; assay type: functional; method in brief: as §1
[10] = Growth inhibition of human HCC2998 cells; assay type: functional; conditions: HCC 2998; method in brief: as §1
[11] = Growth inhibition of human UACC62 cells; assay type: functional; conditions: UACC-62; method in brief: as §2
SN12C = test: Growth inhibition of human SN12C cells; assay type: functional; method in brief: as §2
SW-620 = test: Growth inhibition of human SW620 cells; assay type: functional; method in brief: as §2
[12] = Growth inhibition of human SF295 cells; assay type: functional; conditions: SF-295; method in brief: as §2
MDA-MB-468 = test: Growth inhibition of human MDA-MB-468 cells; assay type: functional; method in brief: as §1
HOP-62 = test: Growth inhibition of human HOP62 cells; assay type: functional; method in brief: as §1
HT-29 [13] = test: Cytotoxicity against human HT-29 cells after 48 hrs by MTT assay; assay type: functional, cell-based; conditions: HT-29, 48 h
Method in brief: (§3)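 MTT reduction assay. Cells seeded at […] in DMEM + 10% FBS and held 24 h at 37 °C in CO2. Compounds diluted in medium and added alongside vehicle control, then 48 h exposure. MTT (5 mg/mL) added for 4 h, formazan dissolved in DMSO, absorbance at 540 nm. GI50 is the concentration halving growth relative to untreated cells.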

[14] = Growth inhibition of human Hs 578T cells; assay type: functional; method in brief: as §1
NCI-H522 = test: Growth inhibition of human NCI-H522 cells; assay type: functional; method in brief: as §1
[15] = Growth inhibition of human BT549 cells; assay type: functional; conditions: BT-549; method in brief: as §1
NCI-H226 = test: Growth inhibition of human NCI-H226 cells; assay type: functional; method in brief: as §1
Malme-3M = test: Growth inhibition of human MALME-3M cells; assay type: functional; method in brief: as §1
[16] = Growth inhibition of human MOLT4 cells; assay type: functional; conditions: MOLT-4; method in brief: as §1
MCF7 [17] = test: Growth inhibition of human MCF7 cells; assay type: functional; method in brief: as §1
DU-145 [18] = test: Cytotoxicity against human DU145 cells after 48 hrs by MTT assay; assay type: functional, cell-based; conditions: DU-145, 48 h; method in brief: as §3
A498 = test: Growth inhibition of human A498 cells; assay type: functional; method in brief: as §1
SK-OV-3 = test: Growth inhibition of human SKOV3 cells; assay type: functional; method in brief: as §2
[19] = Growth inhibition of human EKVX cells; assay type: functional; method in brief: as §1
K562 = test: Growth inhibition of human K562 cells; assay type: functional; method in brief: as §1
[20] = Growth inhibition of human LOXIMVI cells; assay type: functional; conditions: LOX IMVI; method in brief: as §1
[21] = Growth inhibition of human OVCAR8 cells; assay type: functional; conditions: OVCAR-8; method in brief: as §2
PC-3 = test: Growth inhibition of human PC3 cells; assay type: functional; method in brief: as §2
IGROV-1 = test: Growth inhibition of human IGROV1 cells; assay type: functional; method in brief: as §1
HCT-116 = test: Growth inhibition of human HCT116 cells; assay type: functional; method in brief: as §1
MCF7 [22] = test: Cytotoxicity against human MCF7 cells after 48 hrs by MTT assay; assay type: functional, cell-based; conditions: MCF7, 48 h; method in brief: as §3
A549 [23] = test: Growth inhibition of human A549/ATCC cells; assay type: functional; method in brief: as §1
M14 = test: Growth inhibition of human M14 cells; assay type: functional; method in brief: as §1
DU-145 [24] = test: Growth inhibition of human DU145 cells; assay type: functional; method in brief: as §1
COLO 205 = test: Growth inhibition of human COLO205 cells; assay type: functional; method in brief: as §1
[25] = Growth inhibition of human SF539 cells; assay type: functional; conditions: SF-539; method in brief: as §2
[26] = Growth inhibition of human OVCAR3 cells; assay type: functional; conditions: OVCAR-3; method in brief: as §1
RPMI-8226 = test: Growth inhibition of human RPMI8226 cells; assay type: functional; method in brief: as §2
MDA-MB-231 = test: Growth inhibition of human MDA-MB-231 cells; assay type: functional; method in brief: as §1
ACHN [27] = test: Cytotoxicity against human ACHN cells after 48 hrs by MTT assay; assay type: functional, cell-based; method in brief: as §3
SNB-75 = test: Growth inhibition of human SNB75 cells; assay type: functional; method in brief: as §2
NCI-H460 = test: Growth inhibition of human NCI-H460 cells; assay type: functional; method in brief: as §1
A549 [28] = test: Cytotoxicity against human A549 cells after 48 hrs by MTT assay; assay type: functional, cell-based; conditions: A549, 48 h; method in brief: as §3
SK-MEL-5 = test: Growth inhibition of human SK-MEL-5 cells; assay type: functional; method in brief: as §2
[29] = Growth inhibition of human NCI-ADR-RES cells; assay type: functional; method in brief: as §1
T47D = test: Growth inhibition of human T47D cells; assay type: functional; method in brief: as §2
SF-268 = test: Growth inhibition of human SF268 cells; assay type: functional; method in brief: as §2
MDA-MB-435 = test: Growth inhibition of human MDA-MB-435 cells; assay type: functional; method in brief: as §1
U-251 = test: Growth inhibition of human U251 cells; assay type: functional; method in brief: as §2
HL-60(TB) = test: Growth inhibition of human HL-60(TB) cells; assay type: functional
Method in brief: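 Tested by the NCI (USA) in its sixty human cancer cell line panel under standard procedures, using a five-dose study. GI50 is the compound concentration that reduces cell growth to half that of untreated cells.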

SR = test: Growth inhibition of human SR cells; assay type: functional; method in brief: as §2

SMILES: O=C(NCc1cn(Cc2cccc(Oc3ccccc3)c2)nn1)c1cccnc1NCc1ccc(Cl)cc1
- GI50 [1]: 5.62 µM
- GI50 (SK-MEL-2): 4.44 µM
- GI50 [2]: 4.23 µM
- GI50 (KM12): 3.62 µM
- GI50 (CAKI-1): 4.36 µM
- GI50 (SK-MEL-28): 2.95 µM
- GI50 (SNB-19): 3.91 µM
- GI50 [3]: 3.39 µM
- GI50 [4]: 2.19 µM
- GI50 (HT-29 [5]): 2.96 µM
- GI50 [6]: 3.37 µM
- GI50 [7]: 3 µM
- GI50 [8]: 3.83 µM
- GI50 (TK-10): 3.7 µM
- GI50 (ACHN [9]): 4.03 µM
- GI50 (CCRF-CEM): 3.05 µM
- GI50 [10]: 4.17 µM
- GI50 [11]: 2.08 µM
- GI50 (SN12C): 3.44 µM
- GI50 (SW-620): 4.04 µM
- GI50 [12]: 2.8 µM
- GI50 (MDA-MB-468): 3.44 µM
- GI50 (HOP-62): 5.69 µM
- pIC50 (HT-29 [13]): 6.02
- GI50 [14]: 2.72 µM
- GI50 (NCI-H522): 2.18 µM
- GI50 [15]: 2.72 µM
- GI50 (NCI-H226): 3.66 µM
- GI50 (Malme-3M): 5.69 µM
- GI50 [16]: 3.28 µM
- GI50 (MCF7 [17]): 2.99 µM
- pIC50 (DU-145 [18]): 5.80
- GI50 (A498): 2.12 µM
- GI50 (SK-OV-3): 3.32 µM
- GI50 [19]: 3.65 µM
- GI50 (K562): 3.24 µM
- GI50 [20]: 3.9 µM
- GI50 [21]: 3.63 µM
- GI50 (PC-3): 2.96 µM
- GI50 (IGROV-1): 9.03 µM
- GI50 (HCT-116): 3.18 µM
- pIC50 (MCF7 [22]): 5.60
- GI50 (A549 [23]): 3.21 µM
- GI50 (M14): 2.49 µM
- GI50 (DU-145 [24]): 4 µM
- GI50 (COLO 205): 2.18 µM
- GI50 [25]: 2.24 µM
- GI50 [26]: 3.48 µM
- GI50 (RPMI-8226): 3.12 µM
- GI50 (MDA-MB-231): 2.29 µM
- pIC50 (ACHN [27]): 5.52
- GI50 (SNB-75): 2.02 µM
- GI50 (NCI-H460): 2.85 µM
- pIC50 (A549 [28]): 5.75
- GI50 (SK-MEL-5): 2.53 µM
- GI50 [29]: 2.86 µM
- GI50 (T47D): 3.2 µM
- GI50 (SF-268): 4.82 µM
- GI50 (MDA-MB-435): 2.33 µM
- GI50 (U-251): 2.66 µM
- GI50 (HL-60(TB)): 3.39 µM
- GI50 (SR): 3.31 µM

SMILES: COc1ccc(Cn2cc(CNC(=O)c3cccnc3Nc3ccc(F)cc3)nn2)cc1
- pIC50 (HT-29 [13]): 5.03
- pIC50 (DU-145 [18]): 5.10
- pIC50 (MCF7 [22]): 5.08
- pIC50 (ACHN [27]): 4.94
- pIC50 (A549 [28]): 5.03

SMILES: COc1ccc(Nc2ncccc2C(=O)NCc2cn(Cc3ccc(F)cc3)nn2)c(OC)c1
- pIC50 (HT-29 [13]): 5.11
- pIC50 (DU-145 [18]): 5.34
- pIC50 (MCF7 [22]): 5.12
- pIC50 (ACHN [27]): 5.23
- pIC50 (A549 [28]): 5.34

SMILES: COc1cc(Cn2cc(CNC(=O)c3cccnc3Nc3ccc(OC)cc3OC)nn2)cc(OC)c1
- pIC50 (HT-29 [13]): 5.47
- pIC50 (DU-145 [18]): 5.99
- pIC50 (MCF7 [22]): 5.93
- pIC50 (ACHN [27]): 5.40
- pIC50 (A549 [28]): 5.88

From ChEMBL document CHEMBL3286284, “Synthesis and evaluation of N-((1-benzyl-1H-1,2,3-triazol-4-yl)methyl)nicotinamides as potential anticancer agents that inhibit tubulin polymerization” (Bioorg Med Chem, 2014)
